{
  "source": "ChEMBL document CHEMBL1149757",
  "about": "“Synthesis and antimalarial activity of new analogues of amodiaquine” (Eur J Med Chem, 2008)",
  "key": {"Plasmodium falciparum [1]": {"tested_on": "Plasmodium falciparum", "experiment": "Antimalarial activity against chloroquine-resistant Plasmodium falciparum FcB1R after 24 hrs by semiautomated micro dilution assay", "assay_type": "functional, organism-based", "outline": "(§1)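 Asynchronous P. falciparum cultures on human erythrocytes (0.5% parasitaemia, 1% final haematocrit) were exposed to serially diluted drug for 24 h at 37 °C. [³H]hypoxanthine was then added for a further 24 h. Cells were freeze-thawed, harvested onto glass-fibre filters and scintillation-counted against a drug-free control on the same plate. IC50 was read from concentration-response curves (mean ± SD, independent experiments). DMSO was ≤0.1%.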"}, "Plasmodium falciparum [2]": {"tested_on": "Plasmodium falciparum", "experiment": "Antimalarial activity against chloroquine-resistant Plasmodium falciparum K1 after 24 hrs by semiautomated micro dilution assay", "assay_type": "functional, organism-based", "conditions": "K1, 24 h", "outline": "as §1"}, "[3]": {"experiment": "Cytotoxicity against human […] cells after 7 days by MTT assay", "assay_type": "cell-based", "outline": "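MRC-5 human embryonic lung cells seeded at 5000 per well. After 24 h, cells were washed and given two-fold drug dilutions (32 to 1.6) in RPMI + 5% FCS, with final DMSO below 0.5%. Incubated 7 days at 37 °C in 5% CO₂. MTT read-out as % reduction of 540 nm absorbance versus untreated cultures. CC50 from two experiments.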"}, "[4]": {"experiment": "Selectivity index, ratio of CC50 for human MRC5 cells to IC50 for Plasmodium falciparum K1", "assay_type": "functional", "outline": "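Ratio of MRC-5 CC50 to P. falciparum K1 IC50. CC50: 7-day MTT assay at 540 nm, from two experiments. IC50: asynchronous cultures (0.5% parasitaemia, 1% haematocrit) exposed to drug for 24 h at 37 °C, then [³H]hypoxanthine added for a further 24 h. Incorporation compared with drug-free controls; mean of independent experiments.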"}, "Plasmodium falciparum [5]": {"tested_on": "Plasmodium falciparum", "experiment": "Antimalarial activity against chloroquine-sensitive Plasmodium falciparum Thai after 24 hrs by semiautomated micro dilution assay"}, "Plasmodium berghei [6]": {"tested_on": "Plasmodium berghei", "experiment": "Antimalarial activity as increased MST in Plasmodium berghei ANKA 65 infected Swiss CD1 mice (Mus musculus) at 20 mg/kg initial oral followed by intraperitoneal dose after 4 days", "assay_type": "functional"}, "Plasmodium berghei [7]": {"tested_on": "Plasmodium berghei", "experiment": "Antimalarial activity as reduced parasitaemia in Plasmodium berghei ANKA 65 infected Swiss CD1 mice (Mus musculus) at 20 mg/kg initial oral followed by intraperitoneal dose after 4 days", "assay_type": "functional", "set-up": "scale not given: the % may be the effect or the level left"}, "[8]": {"experiment": "Inhibition of haem polymerization after 24 hrs", "assay_type": "functional", "outline": "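Lipid-induced β-hematin formation: hemin in 25 mM NaOH mixed with a 1-monooleoylglycerol suspension in 90 mM sodium acetate, pH 5. Drug added from DMSO stock; controls received equal DMSO. Incubated 24 h at 37 °C, in duplicate. Samples centrifuged at 4 °C, and the pellet washed repeatedly with 10 mM sodium phosphate pH 7.4 containing 2.5% SDS.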"}, "Plasmodium berghei [9]": {"tested_on": "Plasmodium berghei", "experiment": "Antimalarial activity as increased MST in Plasmodium berghei ANKA 65 infected Swiss CD1 mice (Mus musculus) at 40 mg/kg initial oral followed by intraperitoneal dose after 4 days", "assay_type": "functional, organism-based", "set-up": "dose 40 mg/kg", "outline": "(§2)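 P. berghei ANKA 65 in 4-week-old female Swiss CD-1 mice (20–25 g), infected ip with about 10⁷ parasitized erythrocytes from a donor. Treatment at 40 mg/kg in 100% DMSO: first dose oral at infection, then ip on the following four days. Three mice per group, with three DMSO-dosed infected controls. Parasite reduction read on day 4; survival compared with untreated controls.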"}, "Plasmodium berghei [10]": {"tested_on": "Plasmodium berghei", "experiment": "Antimalarial activity as reduced parasitaemia in Plasmodium berghei ANKA 65 infected Swiss CD1 mice (Mus musculus) at 40 mg/kg initial oral followed by intraperitoneal dose after 4 days", "assay_type": "functional", "set-up": "scale not given: the % may be the effect or the level left", "outline": "as §2"}, "Plasmodium berghei [11]": {"tested_on": "Plasmodium berghei", "experiment": "Antimalarial activity as increased MST in Plasmodium berghei ANKA 65 infected Swiss CD1 at 10 mg/kg initial oral followed by intraperitoneal dose after 4 days", "assay_type": "functional, organism-based", "set-up": "dose 10 mg/kg"}, "Plasmodium berghei [12]": {"tested_on": "Plasmodium berghei", "experiment": "Antimalarial activity in Plasmodium berghei ANKA 65 infected Swiss CD1 mice (Mus musculus) as reduced parasitaemia at 10 mg/kg initial oral dose and further intraperitoneal dose after 4 days", "assay_type": "functional", "set-up": "scale not given: the % may be the effect or the level left"}},
  "note": "pIC50: −log10 of the molar value. The source made the active and inactive calls. The calls are words filed in the database; no cut-off is given here.",
  "data": [
    {"smiles": "CCN(CC)Cc1ccc(Nc2ccnc3cc(Cl)ccc23)cc1O", "note": "[ISOQUINE]", "values": [
      {"measurement": "pIC50", "setting": "Plasmodium falciparum [1]", "result": 8.27},
      {"measurement": "pIC50", "setting": "Plasmodium falciparum [2]", "result": 8.14},
      {"measurement": "CC50 at 168 h", "setting": "[3]", "result": 8000, "unit": "nM"},
      {"measurement": "Ratio CC50/IC50", "setting": "[4]", "result": 1096},
      {"measurement": "pIC50", "setting": "Plasmodium falciparum [5]", "result": 8.37}
    ]},
    {"smiles": "CCN(CC)Cc1cc(N)cc(Nc2ccnc3cc(Cl)ccc23)c1", "values": [
      {"measurement": "Activity", "setting": "Plasmodium berghei [6]", "result": 63, "unit": "%"},
      {"measurement": "Activity", "setting": "Plasmodium berghei [7]", "result": 96, "unit": "%"},
      {"measurement": "pIC50", "setting": "[8]", "result": 3.82},
      {"measurement": "pIC50", "setting": "Plasmodium falciparum [1]", "result": 7.74},
      {"measurement": "pIC50", "setting": "Plasmodium falciparum [2]", "result": 7.49},
      {"measurement": "CC50 at 168 h", "setting": "[3]", "result": "> 25000", "unit": "nM"},
      {"measurement": "Ratio CC50/IC50", "setting": "[4]", "result": 774},
      {"measurement": "Activity", "setting": "Plasmodium berghei [9]", "result": "Active"},
      {"measurement": "pIC50", "setting": "Plasmodium falciparum [5]", "result": 7.79},
      {"measurement": "Activity", "setting": "Plasmodium berghei [10]", "result": 100, "unit": "%"}
    ]},
    {"smiles": "CCN(CC)CCCC(C)Nc1ccnc2cc(Cl)ccc12", "note": "(stereo not drawn) [CHLOROQUINE]", "values": [
      {"measurement": "Activity", "setting": "Plasmodium berghei [11]", "result": "Active"},
      {"measurement": "pIC50", "setting": "[8]", "result": 4.15},
      {"measurement": "CC50 at 168 h", "setting": "[3]", "result": "> 32000", "unit": "nM"},
      {"measurement": "Activity", "setting": "Plasmodium berghei [12]", "result": 100, "unit": "%"}
    ]},
    {"smiles": "CCN(CC)Cc1cc(NCCN2CCCCC2)cc(Nc2ccnc3cc(Cl)ccc23)c1", "values": [
      {"measurement": "pIC50", "setting": "Plasmodium falciparum [1]", "result": 7.72},
      {"measurement": "pIC50", "setting": "Plasmodium falciparum [2]", "result": 7.58},
      {"measurement": "CC50 at 168 h", "setting": "[3]", "result": 4000, "unit": "nM"},
      {"measurement": "Ratio CC50/IC50", "setting": "[4]", "result": 152},
      {"measurement": "pIC50", "setting": "Plasmodium falciparum [5]", "result": 7.81}
    ]},
    {"smiles": "CCN(CC)Cc1cccc(Nc2ccnc3cc(Cl)ccc23)c1", "values": [
      {"measurement": "pIC50", "setting": "Plasmodium falciparum [1]", "result": 7.80},
      {"measurement": "pIC50", "setting": "Plasmodium falciparum [2]", "result": 7.77},
      {"measurement": "CC50 at 168 h", "setting": "[3]", "result": 12500, "unit": "nM"},
      {"measurement": "Ratio CC50/IC50", "setting": "[4]", "result": 731},
      {"measurement": "pIC50", "setting": "Plasmodium falciparum [5]", "result": 7.88}
    ]},
    {"smiles": "CCN(CC)Cc1cc(Nc2ccnc3cc(Cl)ccc23)ccc1O.Cl", "values": [
      {"measurement": "Activity", "setting": "Plasmodium berghei [11]", "result": "Active"},
      {"measurement": "pIC50", "setting": "[8]", "result": 4.32},
      {"measurement": "CC50 at 168 h", "setting": "[3]", "result": 12000, "unit": "nM"},
      {"measurement": "Ratio CC50/IC50", "setting": "[4]", "result": 1276},
      {"measurement": "Activity", "setting": "Plasmodium berghei [12]", "result": 100, "unit": "%"}
    ]},
    {"smiles": "CCN(CC)Cc1cccc(Nc2ccnc3cc(Cl)ccc23)c1O", "values": [
      {"measurement": "pIC50", "setting": "Plasmodium falciparum [1]", "result": 7.02},
      {"measurement": "pIC50", "setting": "Plasmodium falciparum [2]", "result": 6.58},
      {"measurement": "CC50 at 168 h", "setting": "[3]", "result": "> 25000", "unit": "nM"},
      {"measurement": "Ratio CC50/IC50", "setting": "[4]", "result": ">95"},
      {"measurement": "pIC50", "setting": "Plasmodium falciparum [5]", "result": 6.99}
    ]},
    {"smiles": "CCN(CC)Cc1cc(O)cc(Nc2ccnc3cc(Cl)ccc23)c1", "values": [
      {"measurement": "pIC50", "setting": "Plasmodium falciparum [1]", "result": 7.45},
      {"measurement": "pIC50", "setting": "Plasmodium falciparum [2]", "result": 7.37},
      {"measurement": "CC50 at 168 h", "setting": "[3]", "result": "> 25000", "unit": "nM"},
      {"measurement": "Ratio CC50/IC50", "setting": "[4]", "result": ">584"},
      {"measurement": "pIC50", "setting": "Plasmodium falciparum [5]", "result": 7.60}
    ]},
    {"smiles": "CCN(CC)Cc1ccc(O)c(Nc2ccnc3cc(Cl)ccc23)c1", "values": [
      {"measurement": "pIC50", "setting": "Plasmodium falciparum [2]", "result": 7.49},
      {"measurement": "CC50 at 168 h", "setting": "[3]", "result": 19000, "unit": "nM"},
      {"measurement": "Ratio CC50/IC50", "setting": "[4]", "result": 583},
      {"measurement": "pIC50", "setting": "Plasmodium falciparum [5]", "result": 7.82}
    ]}
  ]
}
